Results reported in ChEMBL document CHEMBL4689842, “EUbOPEN Chemogenomics Library wave 1” (2021).

Test system: U2OS
Assay: Multiplex assay against U2OS
Type: toxicity, cell-based
Settings: human
Outline: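 Tubulin, mitochondrial-mass and membrane-permeability phenotypes are per cents of healthy-nucleus cells. Cells were gated by CellPathfinder machine learning into Hoechst high-intensity objects or normal cells, normal cells into healthy, pyknosed or fragmented nuclei, and pyknosed cells into mitotic or apoptotic. Before that, live cells stained at seeding with Hoechst33342, BioTracker Green Microtubule Cytoskeleton Dye, MitoTracker Red and Annexin V Alexa Fluor 680 were imaged on a CQ1 microscope at 37°C and 5% CO2 after compound addition.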

[1] = 12 h, 1 µM, compound concentration 1 uM, replicate 1
[2] = 12 h, 1 µM, compound concentration 1 uM, replicate 2
[3] = 12 h, 10 µM, compound concentration 10 uM, replicate 1
[4] = 12 h, 10 µM, compound concentration 10 uM, replicate 2
[5] = 24 h, 1 µM, compound concentration 1 uM, replicate 1
[6] = 24 h, 1 µM, compound concentration 1 uM, replicate 2
[7] = 24 h, 10 µM, compound concentration 10 uM, replicate 1
[8] = 24 h, 10 µM, compound concentration 10 uM, replicate 2
[9] = 48 h, 1 µM, compound concentration 1 uM, replicate 1
[10] = 48 h, 1 µM, compound concentration 1 uM, replicate 2
[11] = 48 h, 10 µM, compound concentration 10 uM, replicate 1
[12] = 48 h, 10 µM, compound concentration 10 uM, replicate 2

## CCCn1c(=O)c2[nH]c(-c3cnn(Cc4cccc(C(F)(F)F)c4)c3)nc2n(CC)c1=O [GS 6201]
[1]
  Population Apoptotic (%): 28%
  Population Fragmented Nuclei (%): 8%
  Population Healthy Nuclei (%): 78%
  Population Hoechst High Intensity Objects (%): 9%
  Population Membrane Permeable-Phenotype (%): 14%
  Population Mitochondria Different-Phenotype (%): 5%
  Population Mitotic Cells (%): 71%
  Population Normal (%): 90%
  Population Pyknosed Nuclei (%): 13%
  Population Tubulin-Different-Phenotype (%): 14%
  Total Cell Count: 1120
[2]
  Population Apoptotic (%): 42%
  Population Fragmented Nuclei (%): 4%
  Population Healthy Nuclei (%): 88%
  Population Hoechst High Intensity Objects (%): 2%
  Population Membrane Permeable-Phenotype (%): 8%
  Population Mitochondria Different-Phenotype (%): 9%
  Population Mitotic Cells (%): 57%
  Population Normal (%): 97%
  Population Pyknosed Nuclei (%): 7%
  Population Tubulin-Different-Phenotype (%): 28%
  Total Cell Count: 75
[3]
  Population Apoptotic (%): 35%
  Population Fragmented Nuclei (%): 34%
  Population Healthy Nuclei (%): 52%
  Population Hoechst High Intensity Objects (%): 19%
  Population Membrane Permeable-Phenotype (%): 51%
  Population Mitochondria Different-Phenotype (%): 31%
  Population Mitotic Cells (%): 64%
  Population Normal (%): 80%
  Population Pyknosed Nuclei (%): 12%
  Population Tubulin-Different-Phenotype (%): 82%
  Total Cell Count: 118
[4]
  Population Apoptotic (%): 50%
  Population Fragmented Nuclei (%): 17%
  Population Healthy Nuclei (%): 77%
  Population Hoechst High Intensity Objects (%): 5%
  Population Membrane Permeable-Phenotype (%): 3%
  Population Mitochondria Different-Phenotype (%): 20%
  Population Mitotic Cells (%): 50%
  Population Normal (%): 94%
  Population Pyknosed Nuclei (%): 4%
  Population Tubulin-Different-Phenotype (%): 10%
  Total Cell Count: 98
[5]
  Population Apoptotic (%): 27%
  Population Fragmented Nuclei (%): 8%
  Population Healthy Nuclei (%): 82%
  Population Hoechst High Intensity Objects (%): 7%
  Population Membrane Permeable-Phenotype (%): 7%
  Population Mitochondria Different-Phenotype (%): 7%
  Population Mitotic Cells (%): 72%
  Population Normal (%): 92%
  Population Pyknosed Nuclei (%): 8%
  Population Tubulin-Different-Phenotype (%): 8%
  Total Cell Count: 2066
[6]
  Population Apoptotic (%): 50%
  Population Fragmented Nuclei (%): 5%
  Population Healthy Nuclei (%): 90%
  Population Hoechst High Intensity Objects (%): 4%
  Population Membrane Permeable-Phenotype (%): 2%
  Population Mitochondria Different-Phenotype (%): 10%
  Population Mitotic Cells (%): 50%
  Population Normal (%): 95%
  Population Pyknosed Nuclei (%): 4%
  Population Tubulin-Different-Phenotype (%): 30%
  Total Cell Count: 81
[7]
  Population Apoptotic (%): 64%
  Population Fragmented Nuclei (%): 44%
  Population Healthy Nuclei (%): 41%
  Population Hoechst High Intensity Objects (%): 16%
  Population Membrane Permeable-Phenotype (%): 47%
  Population Mitochondria Different-Phenotype (%): 31%
  Population Mitotic Cells (%): 35%
  Population Normal (%): 83%
  Population Pyknosed Nuclei (%): 14%
  Population Tubulin-Different-Phenotype (%): 58%
  Total Cell Count: 133
[8]
  Population Apoptotic (%): 50%
  Population Fragmented Nuclei (%): 17%
  Population Healthy Nuclei (%): 72%
  Population Hoechst High Intensity Objects (%): 3%
  Population Membrane Permeable-Phenotype (%): 5%
  Population Mitochondria Different-Phenotype (%): 11%
  Population Mitotic Cells (%): 50%
  Population Normal (%): 96%
  Population Pyknosed Nuclei (%): 10%
  Population Tubulin-Different-Phenotype (%): 9%
  Total Cell Count: 139
[9]
  Population Apoptotic (%): 44%
  Population Fragmented Nuclei (%): 8%
  Population Healthy Nuclei (%): 82%
  Population Hoechst High Intensity Objects (%): 1%
  Population Membrane Permeable-Phenotype (%): 3%
  Population Mitochondria Different-Phenotype (%): 11%
  Population Mitotic Cells (%): 55%
  Population Normal (%): 98%
  Population Pyknosed Nuclei (%): 9%
  Population Tubulin-Different-Phenotype (%): 7%
  Total Cell Count: 2377
[10]
  Population Apoptotic (%): 41%
  Population Fragmented Nuclei (%): 2%
  Population Healthy Nuclei (%): 91%
  Population Membrane Permeable-Phenotype (%): 1%
  Population Mitochondria Different-Phenotype (%): 13%
  Population Mitotic Cells (%): 58%
  Population Pyknosed Nuclei (%): 5%
  Population Tubulin-Different-Phenotype (%): 35%
  Total Cell Count: 110
[11]
  Population Apoptotic (%): 67%
  Population Fragmented Nuclei (%): 51%
  Population Healthy Nuclei (%): 34%
  Population Hoechst High Intensity Objects (%): 13%
  Population Membrane Permeable-Phenotype (%): 50%
  Population Mitochondria Different-Phenotype (%): 29%
  Population Mitotic Cells (%): 32%
  Population Normal (%): 86%
  Population Pyknosed Nuclei (%): 13%
  Population Tubulin-Different-Phenotype (%): 47%
  Total Cell Count: 198
[12]
  Population Apoptotic (%): 22%
  Population Fragmented Nuclei (%): 12%
  Population Healthy Nuclei (%): 80%
  Population Hoechst High Intensity Objects (%): 2%
  Population Membrane Permeable-Phenotype (%): 9%
  Population Mitochondria Different-Phenotype (%): 13%
  Population Mitotic Cells (%): 77%
  Population Normal (%): 97%
  Population Pyknosed Nuclei (%): 6%
  Population Tubulin-Different-Phenotype (%): 13%
  Total Cell Count: 214

## CCn1cc(-c2ccnc3[nH]c(-c4cccc(CN(C)C)c4)cc23)c(-c2ccc(NC(=O)N(C)C)cc2)n1 [GSK-1070916]
[1]
  Population Apoptotic (%): 25%
  Population Fragmented Nuclei (%): 4%
  Population Healthy Nuclei (%): 91%
  Population Hoechst High Intensity Objects (%): 2%
  Population Membrane Permeable-Phenotype (%): 28%
  Population Mitochondria Different-Phenotype (%): 17%
  Population Mitotic Cells (%): 75%
  Population Normal (%): 97%
  Population Pyknosed Nuclei (%): 3%
  Population Tubulin-Different-Phenotype (%): 24%
  Total Cell Count: 141
[2]
  Population Apoptotic (%): 100%
  Population Fragmented Nuclei (%): 12%
  Population Healthy Nuclei (%): 86%
  Population Hoechst High Intensity Objects (%): 14%
  Population Membrane Permeable-Phenotype (%): 30%
  Population Mitochondria Different-Phenotype (%): 35%
  Population Mitotic Cells (%): 0%
  Population Normal (%): 85%
  Population Pyknosed Nuclei (%): 1%
  Population Tubulin-Different-Phenotype (%): 26%
  Total Cell Count: 97
[3]
  Population Apoptotic (%): 50%
  Population Fragmented Nuclei (%): 12%
  Population Healthy Nuclei (%): 62%
  Population Hoechst High Intensity Objects (%): 9%
  Population Membrane Permeable-Phenotype (%): 32%
  Population Mitochondria Different-Phenotype (%): 44%
  Population Mitotic Cells (%): 49%
  Population Normal (%): 90%
  Population Pyknosed Nuclei (%): 24%
  Population Tubulin-Different-Phenotype (%): 99%
  Total Cell Count: 207
[4]
  Population Apoptotic (%): 48%
  Population Fragmented Nuclei (%): 24%
  Population Healthy Nuclei (%): 48%
  Population Hoechst High Intensity Objects (%): 16%
  Population Membrane Permeable-Phenotype (%): 37%
  Population Mitochondria Different-Phenotype (%): 67%
  Population Mitotic Cells (%): 51%
  Population Normal (%): 83%
  Population Pyknosed Nuclei (%): 27%
  Population Tubulin-Different-Phenotype (%): 100%
  Total Cell Count: 76
[5]
  Population Apoptotic (%): 38%
  Population Fragmented Nuclei (%): 6%
  Population Healthy Nuclei (%): 81%
  Population Hoechst High Intensity Objects (%): 2%
  Population Membrane Permeable-Phenotype (%): 15%
  Population Mitochondria Different-Phenotype (%): 27%
  Population Mitotic Cells (%): 61%
  Population Normal (%): 97%
  Population Pyknosed Nuclei (%): 12%
  Population Tubulin-Different-Phenotype (%): 15%
  Total Cell Count: 141
[6]
  Population Apoptotic (%): 40%
  Population Fragmented Nuclei (%): 8%
  Population Healthy Nuclei (%): 83%
  Population Hoechst High Intensity Objects (%): 18%
  Population Membrane Permeable-Phenotype (%): 22%
  Population Mitochondria Different-Phenotype (%): 63%
  Population Mitotic Cells (%): 60%
  Population Normal (%): 81%
  Population Pyknosed Nuclei (%): 8%
  Population Tubulin-Different-Phenotype (%): 18%
  Total Cell Count: 92
[7]
  Population Apoptotic (%): 65%
  Population Fragmented Nuclei (%): 13%
  Population Healthy Nuclei (%): 45%
  Population Hoechst High Intensity Objects (%): 16%
  Population Membrane Permeable-Phenotype (%): 50%
  Population Mitochondria Different-Phenotype (%): 85%
  Population Mitotic Cells (%): 34%
  Population Normal (%): 83%
  Population Pyknosed Nuclei (%): 40%
  Population Tubulin-Different-Phenotype (%): 98%
  Total Cell Count: 216
[8]
  Population Apoptotic (%): 64%
  Population Fragmented Nuclei (%): 17%
  Population Healthy Nuclei (%): 36%
  Population Hoechst High Intensity Objects (%): 18%
  Population Membrane Permeable-Phenotype (%): 63%
  Population Mitochondria Different-Phenotype (%): 87%
  Population Mitotic Cells (%): 35%
  Population Normal (%): 81%
  Population Pyknosed Nuclei (%): 45%
  Population Tubulin-Different-Phenotype (%): 100%
  Total Cell Count: 72
